# Sampled rows, rich in hits. Any-hit rate of the full collection: about 1.9%.
# MsrA inh: inhibitors of bovine MsrA. purified bovine MsrA, absorbance read-out. inhibition, % at 15.5 µM. 360,000 tested, 0.75% active. AID 651718; in the data active = inhibition above about 4.5%
# UCH37 DUB inh: blocks the human deubiquitinase UCH37; Q9Y5K5; purified proteasome/UCH37, Ub-AMC cleavage fluorescence; inhibition, % (concentration not given with the values); 330,000 tested, 0.33% active; AID 588478;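 active = mean inhibition over replicate wells above about 20%, limit read from the data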
# Target sequence (Q9Y5K5 whole entry, looked up): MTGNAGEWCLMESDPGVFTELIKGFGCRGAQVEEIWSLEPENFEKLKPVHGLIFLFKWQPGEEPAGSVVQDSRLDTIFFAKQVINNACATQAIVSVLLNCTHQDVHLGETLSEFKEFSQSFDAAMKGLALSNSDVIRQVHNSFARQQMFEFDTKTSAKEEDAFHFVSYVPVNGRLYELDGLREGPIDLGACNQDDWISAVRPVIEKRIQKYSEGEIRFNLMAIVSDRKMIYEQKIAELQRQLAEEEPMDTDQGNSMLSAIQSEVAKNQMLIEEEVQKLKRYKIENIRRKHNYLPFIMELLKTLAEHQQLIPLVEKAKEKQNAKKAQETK
#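 Material: human UCH37 enzyme supplied as purified proteasome complex. Measure: % inhibition of Ub-AMC cleavage fluorescence. Medium: pH 7.4 Tris-HCl (50 mM) with ovalbumin, ATP-MgCl2, DTT. Times: 30 min preincubation with enzyme, 25 min cleavage at room temperature. Detection: AMC fluorescence intensity at 355/460 nm.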
# MsrA act: activators of bovine methionine sulfoxide reductase A; purified bovine MsrA, absorbance read-out; activation, % at 10.6 µM; 360,000 tested, 0.3% active; in the data active = activation above about 7.5%
# Glyco luc inh: N-linked glycosylation inhibition. D54 ERlucT glycosylation luciferase reporter, 24 h; percent of 100 nM tunicamycin response. reporter increase, % at 12.5 µM. 360,000 tested, 0.23% active;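 active = mean luciferase reporter signal, scaled so untreated is 0 and the glycosylation-blocking control 100, at or above a set limit in every replicate; inconclusive = mean reaches the limit but not every replicate does; inactive = mean below the limit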;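 note: luciferase carries N-glycosylation sites so blocking glycosylation raises the light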
# aDG glyco act: increases alpha dystroglycan glycosylation; Pro5-aDG cells, alpha-DG glycosylation AlphaScreen (IIH6); 0% Pro5, 100% B10-LARGE cell signal; activation, % at 10 µM; 360,000 tested, 0.22% active; AID 624168;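 active = activation of at least 8% versus controls, or a plate z-score of at least 8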;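 note: Pro5 are CHO cells carrying HIG-tagged alpha-DG that lacks glycosylation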
# Vif inh: inhibitors of HIV Vif | HEK293T cells, Vif self-association by quenched fluorescence, imaging, 24 h | inhibition, % at 7.49 µM | 340,000 tested, 0.35% active | AID 602346; in the data active = inhibition above about 50%, passing the limit was not always enough; inconclusive = no clear call, values can overlap the other calls; inactive = below about 31%
# Hits are given with their value; . = inactive; ? = inconclusive; / = not tested or not shown.
SMILES,MsrA inh,UCH37 DUB inh,MsrA act,Glyco luc inh,aDG glyco act,Vif inh
O=C(NC(=O)c1c(F)cccc1F)ON=C1CCCc2occc21,/,.,/,/,/,/
CCOc1cc(-c2cc(-c3ccc(N)cc3)nc(N)c2C#N)ccc1O,.,.,.,.,.,.
COCc1c(C(=O)NN=C(C)c2ccccc2)nnn1-c1nonc1N,/,.,/,/,/,/
Nc1nnn(CC(=O)N/N=C/c2cccc(Cl)c2)n1,.,/,.,.,.,61
c1ccc(-c2nc(-n3ccnc3)nc(-n3ccnc3)n2)cc1,.,.,.,27,.,.
NC(c1csc(Nc2ccc(C(=O)c3ccccc3)cc2)n1)C1CCCCC1 (stereo unspecified),.,/,.,.,.,65
N#CCCN(C(=O)CON=Cc1cccc([N+](=O)[O-])c1)c1ccccc1,/,.,/,/,/,/
N#Cc1c(Sc2ncc(C(F)(F)F)cc2Cl)nsc1CC=NOCc1c(F)cccc1Cl,/,.,/,/,/,/
CCOc1ccc(/C=C/C(=O)c2ccccc2)cc1OC,.,.,.,26,.,.
O=C(N/N=C/c1ccccn1)c1cc(-c2ccncc2)nc2ccccc12,.,/,.,41.3,.,.
CC(CC(=O)NCc1ccco1)=NNC(=O)Cc1ccc(Cl)cc1,/,32,/,/,/,/
COc1ccc2[nH]c(CN3CCN(C(C)C)C(CCO)C3)c(C)c2c1 (stereo unspecified),.,.,.,.,.,64.2
COc1ccc(C(C)=NNc2ccc(C(=O)O)cc2)c(OC)c1,/,.,/,/,/,/
COc1cccc(C(=O)COc2ccc3c(C)cc(=O)oc3c2)c1,.,.,.,38,.,.
CN(C)c1ccc(/C=C(/NC(=O)c2ccccc2)C(=O)NCCN2CCOCC2)cc1,4.6,.,.,.,.,.
Cc1ccc(-c2nc3ccccc3o2)cc1NC(=O)Cc1cccs1,.,.,.,.,.,.
O=C(N/N=C/c1ccc(N2CCOCC2)c([N+](=O)[O-])c1)c1ccc(F)cc1,.,/,.,.,.,.
CCC(C)NS(=O)(=O)c1ccc(NC(=O)c2cccs2)cc1 (stereo unspecified),.,.,.,.,.,.
CC(=NNc1ccc(C)c(Cl)c1)c1ccncc1,/,.,/,/,/,/
COc1ccc(OC)c(-c2nnc3n2N=C(c2ccc(OC)c(OC)c2)CS3)c1,.,.,.,?,.,/
CCc1ccc(C2C(C#N)=C(N)SC(N)=C2C#N)s1,/,.,.,.,.,76.9
Cc1ccc(CN2CCN(N=Cc3cc(Br)ccc3O)CC2)cc1,/,.,/,/,/,/
Cc1csc(N)n1,.,21.1,.,.,.,.
N#Cc1c(-c2cccc(Cl)c2)[nH]c(=S)[nH]c1=O,.,.,.,.,.,.
FC(F)(F)c1nnc2c(Sc3ccc(Cl)cc3)nc3ccccc3n12,.,.,.,30,.,.
SMILES,MsrA inh,UCH37 DUB inh,MsrA act,Glyco luc inh,aDG glyco act,Vif inh
COc1cccc(-c2noc(Cn3nc(C)c([N+](=O)[O-])c3C)n2)c1,.,24,.,.,.,.
Cc1nc(-c2ccc([N+](=O)[O-])cc2)sc1C(=O)O,4.6,.,.,.,.,.
O=c1[nH]c(=O)n([C@H]2C[C@H](O)[C@@H](CO)O2)cc1I,.,.,.,55,.,.
Cc1ccsc1/C=C(\CC(=O)O)c1nc2ccccc2o1,4.6,.,.,.,.,.
Cc1ccc(C(=O)OC(C)C(=O)Nc2ccc(S(N)(=O)=O)cc2)cc1S(=O)(=O)N1CCOCC1 (stereo unspecified),.,.,.,.,.,/
Cc1ccc(S(=O)(=O)N=C(c2ccccc2)N(C)C)c(C)c1,/,.,/,/,/,/
CCOc1ccc(N2CC(C(=O)NCCC3=CCCCC3)CC2=O)cc1 (stereo unspecified),.,.,.,.,.,.
O=S1(=O)N=C(NN=C/C=C/c2ccccc2)c2ccccc21,/,.,/,/,/,/
CCN(CC)c1ccc(C=NN2CCN(c3ccccn3)CC2)cc1,/,.,/,/,/,/
COC(=O)c1cc(CC(=O)c2ccc(O)cc2O)c(C)o1,7.2,.,.,.,.,/
COc1ccc2c(c1)c1ncn(CCN3CCCC3)c(=O)c1n2C,.,.,.,.,.,.
COc1cc(CN2CCc3ccccc3C2)ccc1O,.,/,.,93.2,.,.
CSc1ccc(C=NS(=O)(=O)c2ccccc2)cc1,/,.,/,/,/,/
N#Cc1ccc(-c2ccc(OCC(=O)Nc3cccnc3)cc2)cc1,.,.,.,.,.,.
O=[N+]([O-])c1cc(S(=O)(=O)C(F)(F)F)ccc1Sc1nc2ccccc2[nH]1,.,.,.,68.0,.,.
CCc1ccc(NC(=O)C(=O)NN=C(C)CC(=O)Nc2ccc(OC)cc2)cc1,/,.,/,/,/,/
CC1(C)CC(=NNC(=O)c2n[nH]c3c2CCC3)CC(C)(C)N1,.,31,.,.,.,.
CCCc1nnc2n1N=C(c1ccc(OC)c(OC)c1)CS2,.,.,.,.,.,57
O=C(OCCc1ccccc1)c1cc(O)c(O)c(O)c1,.,.,.,.,.,51
COc1ccc(OC)c(-c2nnc3n2N=C(c2ccc(OC)c(OC4CCCC4)c2)CS3)c1,.,.,.,30,.,/
CCn1c(SCC(=O)NN=C/C=C/c2ccco2)nnc1-c1ccc(OC)cc1,/,.,/,/,/,/
CCOc1ccc(C=NNC2=NCCCCC2)cc1,/,.,/,/,/,/
O=C(COC(=O)c1ccc([N+](=O)[O-])s1)Nc1ccc(Cl)cn1,.,.,.,.,.,.
CCOC(=O)c1cc(-c2ccccc2)sc1NC(=S)Nc1cc(C)ccn1,.,/,.,.,.,169.1
Cc1cc(N2CCCC2=O)cc(C)c1S(=O)(=O)NCCOc1ccc(C(C)(C)C)cc1,.,.,.,.,11.2,.
SMILES,MsrA inh,UCH37 DUB inh,MsrA act,Glyco luc inh,aDG glyco act,Vif inh
S=C(NC1CCCCC1)N1CCc2ccccc2C1,.,.,.,.,.,.
CCOC(=O)C1=Nc2cccc3c(O)ccc1c23,.,/,/,/,/,/
Cc1ccccc1Oc1nc2c(C)cccn2c(=O)c1/C=C(\C#N)C(=O)Nc1c(C)n(C)n(-c2ccccc2)c1=O,.,.,.,.,.,124.1
Cc1cc(NCCCN(C)C)n2c(nc3ccccc32)c1C#N,.,.,.,34,.,.
COc1ccc2c(c1)c1ccc3c(c1n2C)C(=O)C=CC3=O,.,.,.,28.1,.,/
CCc1ccc(NC(=O)CON=C(C)c2cc3ccccc3o2)cc1,/,.,/,/,/,/
CC(=NNC(=O)CNC(=O)C1COc2ccccc2O1)c1ccc(Cl)cc1 (stereo unspecified),/,.,/,/,/,/
O=C(N/N=C/c1ccc([N+](=O)[O-])o1)c1ccc2c(c1)OCO2,.,/,.,.,10.4,.
Cc1c(C(=O)NN=Cc2ccccn2)nnn1-c1nonc1N,/,.,/,/,/,/

# Screening data deposited in PubChem BioAssay by several laboratories.
